Experimental data published in PMC4073670 (Nature, 2011).
Several values for one entry are separate records, joined by “and”; a condition that tells them apart may be missing. Equal values may be shown once. Square brackets hold non-standard residues; d marks the D form. Ends that are not written are not given here.

Legend:
VQIVYK = VQIVYK inhibition assay; format: biochemical; conditions: 25 mM MOPS pH 7.2, 100 μM ThS, room temperature; for VQIVYK fibrillation inhibition, equimolar peptide: equimolar ratio with VQIVYK
tau K19 [1] = assay: Tau K19 inhibition assay; format: biochemical, human; conditions: equimolar ratio with K19; 50 μM K19, pH 7.4, 37°C, quiescent
How it was run: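 K19 was expressed in E. coli BL21(DE3) with 1 mM IPTG and purified by boiling and cation exchange. Reactions held 50 μM K19 in 250 mM sodium phosphate pH 7.4 with 1 mM DTT, 12.5 μM heparin (6000 MW) and 10 μM ThS. Peptide was added from a 0.5 mM stock. Plates were read every 15 min (ex 440/em 510) at 37°C, quiescent, with 2 s shaking before reads. At least 3 replicates; lag time is the mean threshold-crossing time ± SD.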

[2] = test system: tau segment VQIVYK, and the K12 and K19 tau constructs; assay: Fibrillation of tau segment VQIVYK and tau constructs K12 and K19; format: biochemical, human
How it was run: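 Un-seeded ThS fibrillation with peptides at specified molar ratios. For K12/K19: 50 μM protein, 250 mM phosphate pH 7.4, 1 mM DTT, 12.5 μM heparin, 10 μM ThS, 37°C; K12 shaken at 900 rpm, K19 quiescent; read every 15 min (ex 440/em 510). For VQIVYK: 25 mM MOPS pH 7.2 with PTFE beads, room temperature, read every 2 min. At least 3 replicates; lag time is the mean time to cross a threshold.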

ends of K19 fibers = assay: Nanogold localization to fiber ends, electron microscopy blind counting; format: binding, human; conditions: for nanogold at fiber ends, significance vs nanogold alone: z-test versus unconjugated nanogold
How it was run: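 Cys-GGG-extended D-peptides were coupled to monomaleimido nanogold for 1 h at room temperature, and unbound peptide was removed by 10-kDa filtration. Conjugate (10 nM) was incubated 1 h with sonicated, heparin-free K19 fibers (1.67 μM by monomer) in 25 mM MOPS pH 7.2. Gold was enlarged with Goldenhance before EM. Particles within a 15 nm cutoff were scored as end- or side-bound by a blinded microscopist.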

K19 fibers = assay: Nanogold binding to K19 fibers, electron microscopy blind counting; set-up: species or system human; conditions: z-test versus unconjugated nanogold
How it was run: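 Cys-Gly3-extended test D-peptide or scrambled control (60 nmol) was conjugated to 6 nmol monomaleimido nanogold (1 h, room temperature) and freed of peptide by 10 kDa cut-off. K19 fibers (100 μM K19, 25 μM heparin, overnight at 37°C, pH 7.4) were sonicated and washed. 10 nM conjugate or control was incubated 1 h with 1.67 μM fibers (by monomer) in 25 mM MOPS pH 7.2, then gold-enhanced for EM. Fiber-bound particles were counted blind as end or side.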

tau K19 [3] = assay: Electron microscopy of K19 fibrillation; format: biochemical, human; conditions: incubation with peptide; negative stain, 1% uranyl acetate
How it was run: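 Recombinant K19 (E. coli BL21(DE3); boiled lysate, cation exchange) was incubated at 50 μM with peptide. Buffer was 250 mM sodium phosphate pH 7.4 with 1 mM DTT, 12.5 μM heparin and 10 μM ThS, held quiescent at 37°C. Samples were spotted on glow-discharged carbon/formvar copper grids for 3 min, rinsed with water, stained with 1% uranyl acetate for 90 s, and imaged by TEM.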

amyloid beta(1-42) = assay: Amyloid beta fibrillation assay; format: biochemical; conditions: 11.5 μM Aβ1-42, 11.5 μM D-TLKIVW, 10 μM ThT, 100 mM Bicine pH 9.1, 37°C, 4 replicates
How it was run: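 Aβ1-42 was diluted to 0.2 mg/ml in 50 mM NH4OH and 0.2 μm filtered. Final mix: 11.5 μM Aβ1-42, 10 μM ThT, 23 mM NH4OH, 100 mM Bicine pH 9.1, with or without 11.5 μM test D-peptide. Four replicates were run at 37°C with continuous 960 rpm shaking (1 mm diameter), reading ThT every minute at Ex 444/Em 482.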

tau K12 = assay: Tau K12 inhibition assay, un-seeded; format: biochemical, human; conditions: 50 μM K12, pH 7.4, 37°C
VQIVYK fibers = assay: 1H NMR binding to VQIVYK fibers
soluble VQIVYK = assay: 1H NMR binding to soluble VQIVYK; conditions: even at 70-fold molar excess of soluble VQIVYK, pH 5.0, 283 K
tau fiber elongation = tau fiber elongation (Homo sapiens, UniProt P10636); assay: Tau fibrillation kinetic analysis; format: biochemical; conditions: increasing concentrations of inhibitor peptide
Sequence of tau fiber elongation (P10636 186-283 isoform P10636-2 limits assumed): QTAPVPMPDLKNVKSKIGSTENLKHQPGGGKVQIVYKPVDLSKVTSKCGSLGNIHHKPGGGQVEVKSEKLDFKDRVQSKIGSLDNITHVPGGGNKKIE
How it was run: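 Nucleation (k1) and propagation (k2) rates were fitted from the ThS fibrillation traces of the tau construct assays. The fit used the Finke-Watzky 2-step form, with plateau values fixed first and the remaining parameters fitted by non-linear least-squares regression.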

[4] = test system: HIV-1 infection of TZM-bl cells; assay: Effect of WW61 on poly-lysine mediated enhancement of HIV-1 infection; format: cell-based; conditions: poly-lysine/WW61 100, 20, 4, 0.8, 0.16, 0.032, 0.064 and 0 μg/ml during preincubation with virus
How it was run: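 The HIV-1 CCR5-tropic molecular clone came from 293T transfection, with p24 by ELISA. Poly-lysine was mixed 1:1 with test compound. 5-fold dilutions (100, 20, 4, 0.8, 0.16, 0.032, […], 0 μg/ml) were preincubated with an equal volume of virus for 5 min at room temperature. Of each, 20 μl went onto 180 μl TZM-bl cells (LTR-lacZ). β-galactosidase in lysates was read 2 days later by luminescence (RLU/s).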

[5] = test system: HIV-1 infection of TZM-bl cells; assay: Effect of WW61, GIHKQK and PYKLWN on HIV-1 infection; format: cell-based; conditions: 150, 30, 6, 1.2 and 0 μg/ml during preincubation with virus
[6] = target: T1, tau VQIVYK segment fibers (Homo sapiens); assay: NMR
T1 chain: VQIVYK

Molecule: D-TIKWVL
- VQIVYK fibrillation inhibition, equimolar peptide (VQIVYK): little inhibitory effect
- K19 fibrillation inhibition, equimolar peptide (tau K19 [1]): little inhibitory effect

Molecule: D-TIWKVL
- VQIVYK fibrillation inhibition, equimolar peptide (VQIVYK): little inhibitory effect
- K19 fibrillation inhibition, equimolar peptide (tau K19 [1]): little inhibitory effect

Molecule: L-TLKIVW
- effectiveness of diastereomer relative to D-TLKIVW ([2]; diastereomer compared with D-TLKIVW, ThS fluorescence): less effective than D-TLKIVW

Molecule: CGGG-(D)-LKTWIV [nanogold-D-LKTWIV]
- nanogold at fiber ends, significance vs nanogold alone (ends of K19 fibers): does not differ significantly from nanogold alone
- nanogold bound to fibers, significance vs nanogold alone (K19 fibers): does not differ significantly from nanogold alone

Molecule: D-TLKIVW
- VQIVYK fiber formation delay, sub-equimolar peptide (VQIVYK; sub-equimolar concentration relative to VQIVYK): delays fiber formation even at sub-equimolar concentration
- K19 fibrillation by electron microscopy (tau K19 [3]): prevents K19 fibrillation
- block of amyloid beta fibrillation (amyloid beta(1-42)): unable to block the fibrillation of amyloid beta
- lag time in un-seeded reactions ([2]; un-seeded reactions): large increase in lag time
- delay of K12 fibrillation, five-fold molar excess (tau K12; five-fold molar excess, some experimental replicates): more than two weeks in some experimental replicates
- K12 fiber formation delay, sub-equimolar peptide (tau K12; sub-equimolar concentration relative to K12): delays fiber formation even at sub-equimolar concentration
- estimated affinity constant for fibers (VQIVYK fibers; 1H NMR, 500 MHz, fibers containing 0 to 1500 μM VQIVYK monomers): low micromolar range
- standard free binding energy (ΔGbinding) (VQIVYK fibers; from apparent Kd of 2 μM, VQIVYK fibers): ~ 7.4 kcal/mol and 7.4 kcal/mol
- change in indole proton chemical shift with soluble VQIVYK (soluble VQIVYK): Only a slight change in the chemical shifts
- fiber elongation rate (tau fiber elongation): fiber elongation rate decreases in the presence of increasing concentrations of inhibitor peptide

Molecule: D-LKTWIV
- VQIVYK fibrillation inhibition, equimolar peptide (VQIVYK): little inhibitory effect
- K19 fibrillation inhibition, equimolar peptide (tau K19 [1]): little inhibitory effect
- change in indole proton chemical shift with soluble VQIVYK (soluble VQIVYK): Only a slight change in the chemical shifts

Molecule: H-[W-H-K-chAla-W-hydroxyTic]-OH [WW61]
- effect on poly-lysine mediated HIV infectivity [4]: no inhibitory effect on poly-lysine mediated HIV infectivity
- effect on HIV infectivity in the absence of SEVI [5]: does not affect HIV infectivity

Molecule: CGGG-(D)-TLKIVW [nanogold-D-TLKIVW]
- number of fiber-bound nanogold particles localizing to fiber ends (xend), n = 86 (ends of K19 fibers; n = 86, 10 nM conjugate, 1.67 μM K19 fibers, pH 7.2, 1 hour): 49
- nanogold at fiber ends, significance vs nanogold alone (ends of K19 fibers): significantly different from nanogold alone
- nanogold bound to fibers, significance vs nanogold alone (K19 fibers): significantly different from nanogold alone

Molecule: [dT][dL][dK][dI][dV][dW] [D-TLKIVW]
- Kd [6]: ~2000 nM
